The source of these data is ChEMBL document CHEMBL1155892, “Characterization of polyketide metabolites from foliar endophytes of Picea glauca” (J Nat Prod, 2008).

Activity calls are given as the source filed them. The rule behind the calls is not given here.

One assay concerns Choristoneura fumiferana. Kind of assay: Toxicity against Choristoneura fumiferana assessed as reduction in body weight by diet incorporation assay. Type of assay: functional, organism-based. Summed up:
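Spruce budworm diet-incorporation bioassay with disease-free larvae. Extract dissolved in CH2Cl2, mixed into synthetic diet at 400 µg/g, solvent evaporated overnight. Ten second-instar larvae per cup, 3 cups per extract, held at 25 °C, 55% RH, 16 h light/day until fifth instar (about 1 week). Each larva weighed and head capsule width measured. ANOVA with Fisher's LSD; rugulosin positive control, CH2Cl2 negative control.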

In another assay the test system is Saccharomyces cerevisiae. Nature of the assay: Toxicity against Saccharomyces cerevisiae by disc diffusion method. Type of assay: functional, organism-based. Summed up:
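Antifungal screen by disc diffusion. Dried extract, 50 mg dissolved in 1 mL CH2Cl2; 10 µL applied to each small filter disc under aseptic conditions, solvent left to evaporate overnight. Discs placed on malt extract agar plates inoculated with a lawn of yeast, incubated at 25 °C, and inhibition zones measured.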

The next assay has as its system Hep 3B2. Kind of assay: Cytotoxicity against human Hep3B cells. It is filed as functional, cell-based.

As to `CCC[C@@H]1Cc2cc(OC)cc(O)c2C(=O)O1`, the result with Choristoneura fumiferana and with Saccharomyces cerevisiae was Active.

As to `OCCc1ccc(O)cc1`, the result in the assay with Choristoneura fumiferana and in the assay with Saccharomyces cerevisiae was Active. Besides, in the assay on Hep 3B2, the result was inactive.

As for `COc1cc(OC)c2c(c1)C(C)OC2=O` (stereo not drawn), the result in the assay with Choristoneura fumiferana and in the assay on Saccharomyces cerevisiae was Active.

`C[C@@H]1Cc2cccc(O)c2C(=O)O1`: the outcome in the assay on Choristoneura fumiferana and with Saccharomyces cerevisiae was Active.

For the molecule `Cc1ccc(O)c2c1C[C@@H](C)OC2=O`, the outcome in the assay on Choristoneura fumiferana and in the assay with Saccharomyces cerevisiae was Active.

Turning to `CCCCC1=C(C)COC1=O`, the outcome in the assay on Choristoneura fumiferana and with Saccharomyces cerevisiae was Active.

As for `COC(=O)c1c(OC)cc(OC)cc1C(C)=O`, the outcome in the assay on Choristoneura fumiferana and in the assay with Saccharomyces cerevisiae was Active.

With `C[C@@H]1Cc2c(C=O)ccc(O)c2C(=O)O1`, the outcome in the assay with Choristoneura fumiferana and with Saccharomyces cerevisiae was Active.

As for `COC(=O)c1c(O)c(C)cc2oc3cccc(O)c3c(=O)c12`, the result in the assay on Choristoneura fumiferana and with Saccharomyces cerevisiae was Active.

Turning to `COC(=O)c1ccc(O)c2c1C[C@@H](C)OC2=O`, the outcome with Choristoneura fumiferana and in the assay on Saccharomyces cerevisiae was Active.

Turning to `COc1cc(OC)c(C(=O)O)c(C(C)=O)c1`, the outcome in the assay with Choristoneura fumiferana and with Saccharomyces cerevisiae was Active.
